What is called CC50 is the concentration giving 50% cytotoxicity. For orientation: EC50 means the concentration giving half of the maximal effect. One may read the IC50 as the concentration that gives 50% inhibition.

Experimental findings from ChEMBL document CHEMBL3120159, “Discovery of 2-pyridone derivatives as potent HIV-1 NNRTIs using molecular hybridization based on crystallographic overlays” (Bioorg Med Chem, 2014) are described below.

A value given as a limit tells only on which side of the number the result lay.

Data set [1] can be described thus: Selectivity index, ratio of CC50 for human MT4 cells to EC50 for HIV2 ROD. Type of data set: toxicity, cell-based. To be noted: read-out: Ratio CC50/EC50. In outline:
(§1)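 Selectivity index is CC₅₀/EC₅₀. Both values come from the same MTT assay in MT-4 cells: mock-infected and virus-infected (100-300 CCID₅₀) wells were run in parallel and read at day 5.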

A short description of data set [2]: Cytotoxicity against human MT4 cells after 5 days by MTT assay. Type of data set: cell-based. In outline: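 Exponentially growing MT-4 cells resuspended at 6 × 10⁵ cells/mL and exposed to serial five-fold compound dilutions in triplicate, mock-infected alongside infected wells. Viability read by MTT assay at day 5. CC₅₀ = concentration reducing mock-infected cell viability by 50%.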
A general note: Formazan colour is commonly taken as a measure of viable cells.

The test system of data set [3] is Human immunodeficiency virus 2. The data set is described as follows: Antiviral activity against HIV2 ROD infected in human MT4 cells assessed as protection against virus-induced cytopathic effect after 5 days by MTT assay. Type of data set: functional, organism-based. To be noted: Human immunodeficiency virus 2, ISOLATE ROD, MT4, 120 h. Put shortly: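 MT-4 cells resuspended at 6 × 10⁵ cells/mL after centrifugation at 200 g for 5 min. HIV-2 (ROD) added at 100-300 CCID₅₀. Test compound given as serial five-fold dilutions, triplicate wells. Viability of infected cells measured spectrophotometrically by MTT after 5 days. EC₅₀ = concentration giving 50% protection against viral cytopathic effect.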

Data set [4] is described as follows: Selectivity index, ratio of CC50 for human MT4 cells to EC50 for HIV1 3B. Format: toxicity, cell-based. To be noted: read-out: Ratio CC50/EC50. In outline: as §1
For data set [5], the system named is Human immunodeficiency virus 1. Kind of data set: Antiviral activity against HIV1 3B harboring wild type reverse transcriptase infected in human MT4 cells assessed as protection against virus-induced cytopathic effect after 5 days by MTT assay. Type of data set: functional, organism-based. To be noted: Human immunodeficiency virus 1, 3B, MT4, 120 h. In outline: (§2)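 MT-4 cells, growing exponentially, were spun and resuspended at 6 × 10⁵ cells/mL. They were infected at the start together with compound, given as serial five-fold dilutions in triplicate wells, with mock-infected wells run in parallel. Viability was read by MTT after 5 days. EC₅₀ is the concentration giving 50% protection against viral cytopathic effect.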
In general terms: Damage to the host cells serves as the signal in cytopathic effect assays.

Data set [6] is described as follows: Selectivity index, ratio of CC50 for human MT4 cells to EC50 for HIV1 RES056. Format: toxicity, cell-based. To be noted: read-out: Ratio CC50/EC50. Put shortly: as §1
The subject of data set [7] is Human immunodeficiency virus 1. The data set is described as follows: Antiviral activity against HIV1 RES056 harboring reverse transcriptase K103N/Y181C double mutant infected in human MT4 cells assessed as protection against virus-induced cytopathic effect after 5 days by MTT assay. Format: functional, organism-based. The note with it: Human immunodeficiency virus 1, RES056, MT4, 120 h. In outline: as §2

Data set [8] relates to Human immunodeficiency virus 1. The data set is described as follows: Antiviral activity against HIV1 harboring reverse transcriptase K101N mutant infected in human MT4 cells. Format: functional, organism-based. To be noted: Human immunodeficiency virus 1, MT4.
In data set [9] the target is Human immunodeficiency virus type 1 reverse transcriptase (Human immunodeficiency virus 1, UniProt Q72547). The data set is described as follows: Inhibition of HIV1 reverse transcriptase assessed as inhibition of biotinylated dUTP incorporation after 1 hr by ELISA. Put shortly:
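Recombinant HIV-1 RT kit (colorimetric ELISA). Poly(A)·oligo(dT)₁₅ template/primer with DIG-dUTP, biotin-dUTP and dTTP, ±inhibitor, 1 h at 37 °C. Product captured on streptavidin plate (1 h, 37 °C), then anti-DIG-POD (1 h, 37 °C), ABTS developed at 25 °C, A405 read. IC₅₀ = concentration inhibiting biotin-dUTP incorporation by 50%.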

Turning to `COc1cc(Oc2c(C)cc(C)cc2C)cc(Nc2ccc([N+](=O)[O-])cc2)n1`, the selectivity ratio in data set [1] and in data set [4] was below 1 in each case. Moreover, half-maximal cytotoxicity in [2] (CC50 at 120 h) was put at 7.2 µM. Besides, the EC50 in [3] and in data set [5] was above 7.2 µM each time.
As to `Cc1cccc(C)c1Oc1cc(Nc2ccc(C#N)cc2)[nH]c(=O)c1Br`, the selectivity ratio in data set [6] is below 1; in [1], below 1; in data set [4], 17. Besides, the CC50 at 120 h in data set [2] was 63 µM. Also, the values for the EC50 in data set [7], in [3] and in data set [5] were above 63 µM, above 63 µM and 3.6 µM, respectively.
For `COc1cc(Oc2c(C)cccc2C)cc(Nc2ccc(C#N)cc2)n1`, the selectivity ratio in data set [1] and in data set [4] was below 1 throughout. Also, half-maximal cytotoxicity in data set [2] (CC50 at 120 h) was put at 8.5 µM. Moreover, the values for the 50% effective concentration (EC50) in data set [3] and in data set [5] were above 8.8 µM and above 8.5 µM, respectively.
`Cc1cccc(C)c1Oc1cc(Nc2ccc(C#N)cc2)[nH]c(=O)c1I`: the selectivity ratio in [6] is below 1; in data set [1], below 1; in data set [4], 16. The compound further came in with a CC50 at 120 h in data set [2] of 28 µM. Also, the EC50 in [7] was above 28 µM; in data set [3] it was above 28 µM; in data set [5], 1.7 µM.
In [8], `Cc1cc(/C=C/C#N)cc(C)c1Nc1ccnc(Nc2ccc(C#N)cc2)n1` [RILPIVIRINE] registered an EC50 of 0.0003 µM.
With `Cc1cc(C)cc(Oc2cc(Nc3ccc(C#N)cc3)[nH]c(=O)c2I)c1`, the selectivity ratio in data set [1] and in [4] was below 1 each time. In data set [2], this compound showed a CC50 at 120 h of 24 µM. For the same compound, the EC50 in [3] and in [5] was above 24 µM each time.
On to `COc1cc(Oc2cc(C)cc(C)c2)cc(Nc2ccc(C#N)cc2)n1`, for which the selectivity ratio in data set [1] and in data set [4] was below 1 each time. This compound also returned a CC50 at 120 h in data set [2] of 20 µM. Moreover, the EC50 in [3] and in data set [5] was above 20 µM each time.
With `Cc1cc(C)c(Oc2cc(Nc3ccc(C#N)cc3)[nH]c(=O)c2Cl)c(C)c1`, the selectivity ratio in data set [6] is 1; in [1] it was 1; in [4] it was above 35. The compound further registered a CC50 at 120 h in data set [2] above 329 µM. Besides, the 50% effective concentration (EC50) was above 329 µM in data set [7], above 329 µM in data set [3] and 9.3 µM in [5].
`CC(C)Nc1cccnc1N1CCN(C(=O)c2cc3cc(NS(C)(=O)=O)ccc3[nH]2)CC1` [DELAVIRDINE] yielded a CC50 at 120 h in data set [2] above 36 µM. In addition, the EC50 in [7] is above 36 µM; in data set [5], 0.91 µM. For the same compound, in data set [4], the selectivity ratio is above 40.
For the compound `Cc1cc(C)c(Oc2cc(Nc3ccc([N+](=O)[O-])cc3)[nH]c(=O)c2)c(C)c1`, the selectivity ratio in data set [6] was below 1; in data set [1] it was below 1; in data set [4] it was 19. The CC50 at 120 h in data set [2] was found to be 26 µM. For the same compound, the EC50 in data set [7] was above 26 µM; in data set [3] it was above 26 µM; in [5], 1.4 µM.
On to `Cc1cc(C#N)cc(C)c1Oc1cc(Nc2ccc(C#N)cc2)[nH]c(=O)c1Cl`, for which the selectivity ratio in data set [6] was 1; in [1] it was 1; in data set [4], above 44. The compound further came in with a CC50 at 120 h in [2] above 319 µM. The EC50 is above 319 µM in data set [7], above 319 µM in data set [3] and 7.2 µM in data set [5].
Turning to `Cc1cc(C)c(Oc2cc(Nc3ccc(C#N)cc3)[nH]c(=O)c2Br)c(C)c1`, the selectivity ratio was 1 in data set [6], 1 in [1] and above 9 in data set [4]. In [2], the CC50 at 120 h is above 294 µM. Moreover, the concentration for a half-maximal effect (EC50) in [7] is above 294 µM; in data set [3], above 294 µM; in [5], 32 µM.
Turning to `Cc1cc(C)c(Oc2cc(Nc3ccc(C#N)cc3)[nH]c(=O)c2)c(C)c1`, the selectivity ratio in data set [6] was below 1; in data set [1], below 1; in data set [4], 87. The compound further had a 50% cytotoxic concentration (CC50) at 120 h in [2] of 32 µM. In addition, the IC50 in [9] is 39 µM. In addition, the EC50 was above 32 µM in data set [7], above 32 µM in [3] and 0.37 µM in data set [5].
For the compound `Cc1cc(C)c(Oc2cc(Nc3ccc(C#N)cc3)[nH]c(=O)c2I)c(C)c1`, the selectivity ratio in [6] was below 1; in data set [1] it was below 1; in [4], 6. Also, the CC50 at 120 h in [2] was found to be 34 µM. In addition, the EC50 in [7] was above 34 µM; in data set [3], above 34 µM; in data set [5], 5.6 µM.
For `COc1cc(Oc2c(C)cc(C)cc2C)cc(Nc2ccc(C#N)cc2)n1`, the selectivity ratio in [6] was below 1; in [1], below 1; in data set [4], 35. This compound returned a CC50 at 120 h in [2] of 29 µM. Further, the EC50 in data set [7] is above 29 µM; in data set [3], above 29 µM; in data set [5] it was 0.84 µM.
As to `COc1cc(Oc2c(C)cc(C)cc2C)cc(Nc2ccc(C)cc2)n1`, the selectivity ratio in data set [1] and in data set [4] was below 1 throughout. This compound displayed a CC50 at 120 h in data set [2] of 35 µM. Further, the EC50 in data set [3] and in [5] was above 35 µM throughout.
With `Cc1cccc(C)c1Oc1cc(Nc2ccc(C#N)cc2)[nH]c(=O)c1`, the values for the selectivity ratio in [6], in [1] and in data set [4] were below 1, below 1 and 26, respectively. In [2], this compound returned a 50% cytotoxic concentration (CC50) at 120 h of 36 µM. In addition, the EC50 was above 36 µM in data set [7], above 36 µM in data set [3] and 1.4 µM in data set [5].
Consider `Cc1cccc(C)c1Oc1cc(Nc2ccc(C#N)cc2)[nH]c(=O)c1Cl`, for which the selectivity ratio in data set [6] was below 1; in [1] it was below 1; in data set [4], 12. The compound further yielded a CC50 at 120 h in data set [2] of 29 µM. Moreover, the EC50 was above 29 µM in [7], above 29 µM in data set [3] and 2.4 µM in [5].
On to `Cc1cc(C)cc(Oc2cc(Nc3ccc(C#N)cc3)[nH]c(=O)c2Cl)c1`, for which the selectivity ratio in [1] and in data set [4] was below 1 throughout. The same compound displayed a cytotoxic concentration (CC50) at 120 h in [2] of 21 µM. For the same compound, the EC50 in data set [3] and in [5] was above 21 µM throughout.
As to `Cc1cc(C#N)cc(C)c1Oc1cc(Nc2ccc(C#N)cc2)[nH]c(=O)c1I`, the selectivity ratio is 1 in data set [6], 1 in data set [1] and above 89 in data set [4]. This compound had a CC50 at 120 h in data set [2] above 259 µM. Moreover, the EC50 in [7] was above 259 µM; in data set [3], above 259 µM; in data set [5] it was 2.9 µM.
On to `Cc1cc(C)cc(Oc2cc(Nc3ccc(C#N)cc3)[nH]c(=O)c2)c1`, for which the selectivity ratio in [1] and in [4] was below 1 each time. For the same compound, in data set [2], the CC50 at 120 h amounted to 46 µM. Besides, the EC50 in data set [3] and in [5] was above 46 µM each time.
As to `Cc1ccc(Nc2cc(Oc3c(C)cc(C)cc3C)cc(=O)[nH]2)cc1`, the results for the selectivity ratio in data set [6], in data set [1] and in data set [4] were below 1, below 1 and 26, respectively. Moreover, the CC50 at 120 h in data set [2] is 37 µM. Moreover, the EC50 is above 37 µM in data set [7], above 37 µM in data set [3] and 1.4 µM in data set [5].
In [2], `Cc1ccnc2c1NC(=O)c1cccnc1N2C1CC1` [NEVIRAPINE] showed a cytotoxic concentration (CC50) at 120 h above 15 µM.
Take `Cc1cc(C#N)cc(C)c1Oc1cc(Nc2ccc(C#N)cc2)[nH]c(=O)c1Br`: the selectivity ratio was 1 in data set [6], 1 in data set [1] and above 244 in data set [4]. In addition, in data set [2], the CC50 at 120 h is above 287 µM. The results for the EC50 in data set [7], in data set [3] and in data set [5] were above 287 µM, above 287 µM and 1.2 µM, respectively.
Take `Cc1cc(C)cc(Oc2cc(Nc3ccc(C#N)cc3)[nH]c(=O)c2Br)c1`: the selectivity ratio in [1] and in data set [4] was below 1 in each case. Also, the CC50 at 120 h in data set [2] worked out at 19 µM. The EC50 in data set [3] and in data set [5] was above 19 µM each time.
Consider `COc1cc(Oc2c(C)cc(C#N)cc2C)cc(Nc2ccc(C#N)cc2)n1`, for which the figures for the selectivity ratio in [6], in data set [1] and in [4] were 1, at most 1 and at least 211, respectively. Besides, the CC50 at 120 h in data set [2] was above 147 µM. Besides, the results for the EC50 in data set [7], in data set [3] and in [5] were above 147 µM, above 147 µM and 0.7 µM, respectively.
